Results filed as inconclusive are left out. Activity calls are given as the source filed them.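 Rule for the calls: active = curve reaches the -35% threshold at a concentration no more than twice the top valid dose, in duplicate at both wavelengths; inconclusive = no clear call, values can overlap the other calls; inactive = the rest, including effects opposite to the expected decrease.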
experiment: P. aeruginosa growth delay under iron chelation, dose response, absorbance 405 nm, dry powder, set 6 (AID 624109); conditions: P. aeruginosa growth with EDDHA, hits give low values; at 0.056 µM unless noted
Outline: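 Material: P. aeruginosa ATCC 15692 bacteria / Input: final OD600 0.0000005 inoculum / Medium: succinate M9 medium at pH 7.0 with iron chelator EDDHA / Incubation: 24-30 h growth at 37 °C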

Max activity, inactive:
COCCC(C#N)c1ccc(F)cc1 (centres undefined) -46.3% [at 0.5 µM]
CCCCC(C#N)c1ccc(F)cn1 (centres undefined) -30.6% [at 0.5 µM]
COCCC(C#N)c1ccc(Cl)cc1 (centres undefined) -41.4%
CN(C)CCCC(C#N)c1ccc(Cl)cc1 (centres undefined) -33.4%
N#CC(c1ccc(Cl)cc1)c1ccccn1 (centres undefined) -55.2%
CCCCC(C#N)c1ccc(Cl)cn1 (centres undefined) -57.2%
Clc1ccc(C(c2cccc(Cl)n2)c2nn[nH]n2)cc1 (centres undefined) 10.4% [at 13.5 µM]
N#Cc1cccc(C(C#N)c2ccc(F)cc2)n1 (centres undefined) 19% [at 0.0195 µM]
CCCCC(C#N)c1ccccn1 (centres undefined) 1.07% [at 120 µM]
COCCNC(C#N)c1ccc(Cl)cc1 (centres undefined) -29.7% [at 4.6 µM]
CCCCC(C#N)c1ccc(Cl)cc1 (centres undefined) -39.1% [at 0.16 µM]
CCCCC(C#N)c1ccc(F)cc1 (centres undefined) -50.3% [at 1.5 µM]
N#CC(c1ccc(F)cc1)c1cccc(Cl)n1 (centres undefined) -43.2% [at 0.16 µM]
N#CC1c2ccc(Cl)cc2CCc2cccnc21 (centres undefined) -36.3% [at 4.6 µM]
